Data on ten compounds can be found in ChEMBL document CHEMBL4819095, “Development of ciclesonide analogues that block SARS-CoV-2 RNA replication” (Bioorg Med Chem Lett, 2021).

The source made the active and inactive calls. The calls are words filed in the database; no cut-off is given here.

The subject of data set [1] is SARS-CoV-2. The data set can be described thus: Antiviral activity against SARS-CoV-2 JPN/TY/WK-251 infected in African Green monkey Vero E6 cells expressing TMPRSS2 assessed as reduction in viral plaques incubated for 18 hrs by plaque reduction assay. It counts as functional, organism-based. The following applies: Severe acute respiratory syndrome coronavirus 2, dose 0.625-80 µM.

Data set [2] relates to SARS-CoV-2. Briefly: Antiviral activity against SARS-CoV-2 JPN/TY/WK-251 infected in African green monkey Vero E6 cells expressing TMPRSS2 assessed as reduction in viral RNA replication by measuring replication copies assessed per well at 10 uM incubated for 18 hrs by qRT-PCR analysis. It counts as functional, Severe acute respiratory syndrome coronavirus 2. (In general: Real-time PCR tracks product formation cycle by cycle.)

The subject of data set [3] is Vero C1008. The data set can be described thus: Cytotoxicity against African green monkey Vero E6 cells expressing TMPRSS2 assessed as reduction in cell viability upto 40 uM incubated for 18 hrs by LDH assay. The following applies: chlorocebus sabaeus, vero c1008, 18 h. The data set is classed as cell-based. An outline of the steps: (§1)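 Vero E6/TMPRSS2 cells exposed for 18 h to compounds at concentrations up to 40 µM. Cytotoxicity read as lactate dehydrogenase (LDH) release. Each independent experiment run in triplicate.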

Data set [4] concerns Vero C1008. Briefly: Cytotoxicity against African green monkey Vero E6 cells expressing TMPRSS2 assessed as reduction in cell viability at 40 uM incubated for 18 hrs by LDH assay. The data set is classed as cell-based. The following applies: chlorocebus sabaeus, vero c1008, 18 h. An outline of the steps:
as §1

The test system of data set [5] is Vero C1008. Briefly: Cytotoxicity against African green monkey Vero E6 cells expressing TMPRSS2 assessed as reduction in cell viability at 20 uM incubated for 18 hrs by LDH assay. The data set is classed as cell-based. The following applies: chlorocebus sabaeus, vero c1008, 18 h. Summed up: as §1
Setting [6] is: Severe acute respiratory syndrome coronavirus 2.

`C[C@]12C=CC(=O)C=C1CC[C@@H]1[C@@H]2[C@@H](O)C[C@@]2(C)[C@H]1C[C@H]1O[C@@H](C3CCCCC3)O[C@]12C(=O)CN=[N+]=[N-]`: the figures for the Activity entry with SARS-CoV-2 [1], in the data set with SARS-CoV-2 [2] and with Vero C1008 [3] were “Dose-Dependent Effect”, 2.1 10^5No_unit and “Non-Toxic”, respectively.

For `CN(C)CC(=O)[C@@]12O[C@H](C3CCCCC3)O[C@@H]1C[C@H]1[C@@H]3CCC4=CC(=O)C=C[C@]4(C)[C@H]3[C@@H](O)C[C@@]12C`, in the data set with Vero C1008 [4], the Activity entry is given as “Toxic”.

With `C[C@]12C=CC(=O)C=C1CC[C@@H]1[C@@H]2[C@@H](O)C[C@@]2(C)[C@H]1C[C@H]1O[C@@H](C3CCCCC3)O[C@]12C(=O)CCl`, the Activity entry is “Dose-Dependent Effect” in the data set on SARS-CoV-2 [1], 4.6 10^5No_unit in the data set with SARS-CoV-2 [2] and “Non-Toxic” with Vero C1008 [3].

As to `CC(C)C(=O)NCC(=O)[C@@]12O[C@H](C3CCCCC3)O[C@@H]1C[C@H]1[C@@H]3CCC4=CC(=O)C=C[C@]4(C)[C@H]3[C@@H](O)C[C@@]12C`, the Activity result with Vero C1008 [3] is on record as “Non-Toxic”.

As for `C[C@]12C=CC(=O)C=C1CC[C@@H]1[C@@H]2[C@@H](O)C[C@@]2(C)[C@H]1C[C@H]1O[C@@H](C3CCCCC3)O[C@]12C(=O)CO` [DESISOBUTYRYLCICLESONIDE], the values for the Activity entry in the data set with SARS-CoV-2 [1] and in the data set with Vero C1008 [5] were “Dose-Dependent Effect” and “Toxic”, respectively. In addition, in the data set with SARS-CoV-2 [2] (setting [6]), the result was Active.

For `C[C@]12C=CC(=O)C=C1CC[C@@H]1[C@@H]2[C@@H](O)C[C@@]2(C)[C@H]1C[C@H]1O[C@@H](C3CCCCC3)O[C@]12C(=O)CI`, the Activity result with Vero C1008 [4] was “Toxic”.

Regarding `C[C@]12C=CC(=O)C=C1CC[C@@H]1[C@@H]2[C@@H](O)C[C@@]2(C)[C@H]1C[C@H]1O[C@@H](C3CCCCC3)O[C@]12C(=O)CN`, the Activity result in the data set on Vero C1008 [5] is “Toxic”.

Turning to `CC(C)C(=O)OCC(=O)[C@@]12O[C@H](C3CCCCC3)O[C@@H]1C[C@H]1[C@@H]3CCC4=CC(=O)C=C[C@]4(C)[C@H]3[C@@H](O)C[C@@]12C` [CICLESONIDE], the Activity result in the data set on SARS-CoV-2 [1] is “Dose-Dependent Effect”; in the data set with SARS-CoV-2 [2], 5.2 10^5No_unit; in the data set with Vero C1008 [3], “Non-Toxic”.

Take `C[C@]12C=CC(=O)C=C1CC[C@@H]1[C@@H]2[C@@H](O)C[C@@]2(C)[C@H]1C[C@H]1O[C@@H](C3CCCCC3)O[C@]12C(=O)CBr`: in the data set on Vero C1008 [4], the Activity result was “Toxic”. Besides, the outcome in the data set on SARS-CoV-2 [2] (setting [6]) was Active.

As to `C[C@]12C=CC(=O)C=C1CC[C@@H]1[C@@H]2[C@@H](O)C[C@@]2(C)[C@H]1C[C@H]1O[C@@H](C3CCCCC3)O[C@]12C(=O)COS(C)(=O)=O`, the Activity result in the data set with Vero C1008 [5] is given as “Toxic”. The result with SARS-CoV-2 [2] (setting [6]) was Active.
